Results of several laboratories.
Target: Casein kinase I isoform gamma-3 (CSNK1G3, Homo sapiens, UniProt Q9Y6M4)

SMILES	read-out	method	concentration	remaining binding
Nc1ncc2c(n1)-c1c([nH]c3ccc(C#CC4CC4)cc13)CCCC2	binding	competition with immobilised ligand	1 µM	93%
O=C(O)[C@H]1[C@H](Cn2nnc3ccccc3c2=O)CC[C@@H]1C(=O)c1ccc(OCCC2CCOCC2)cc1	cell-free assay	competition with immobilised ligand	1 µM	100%
COc1ccnn2ncc(-c3ccnc(N(C)C)n3)c12	binding		1 µM	97%
O=C(NCCCN1CCOCC1)c1ccc(Nc2ncc(Cl)c(-c3ccc(Cl)s3)n2)cc1	binding	competition with immobilised ligand	1 µM	100%
O=C(Nc1c[nH]nc1C(=O)NC1CCNCC1)c1cc(F)cc(F)c1	binding	competition with immobilised ligand	1 µM	98%
COc1ncc2cc3ccccc3nc2c1C#N	cell-free assay	competition with immobilised ligand	5 µM	96%
CN(C)c1nccc(-c2cnc3ncccn23)n1	binding		1 µM	70%
O=C1NC(c2ccccn2)Sc2ccccc21 (centres unmarked)	cell-free assay	competition with immobilised ligand	1 µM	100%
N[C@H]1CCN(c2nccc(-c3cnn4ncccc34)n2)C1	binding		1 µM	100%
CN(C)CC#Cc1ccc(OCCCc2sc(N3CCc4cccc(C(=O)Nc5nc6ccccc6s5)c4C3)nc2C(=O)O)c(F)c1	cell-free assay	competition with immobilised ligand	1 µM	100%
COc1cnc(Nc2cccc(S(N)(=O)=O)c2)nc1N1CCN(c2ccccc2)C(=O)C1	binding	competition with immobilised ligand	1 µM	87%
CC1CCCN1c1nccc(-c2cnn3ncccc23)n1 (centres unmarked)	binding		1 µM	100%
O=C(c1ccc(Nc2nccc(-c3cc4ccccc4s3)n2)cc1)N1CCC(N2CCCC2)CC1	binding	competition with immobilised ligand	1 µM	100%
CNC(=O)[C@@H]1CC[C@@H](n2c(-c3ccc4cnccc4c3)nc3ccc(C(=O)NCc4cccc(C(N)=O)c4)cc32)C1	binding	competition with immobilised ligand	1 µM	100%
CNCc1ccccc1-c1csc([C@H](C)Nc2nc(C)nc3cc(OC)c(OC)cc23)c1	cell-free assay	competition with immobilised ligand	1 µM	93%
Cc1cnc(Nc2ccc(C(=O)N3CCC(N4CCCC4)CC3)cc2)nc1-c1cc2ccccc2s1	binding	competition with immobilised ligand	1 µM	100%
CSc1cccnc1N1CCN(Cc2nc3ccccc3[nH]2)CC1	cell-free assay	competition with immobilised ligand	1 µM	86%
CN(C)c1ncc(F)c(-c2cnn3ncccc23)n1	binding		1 µM	100%
O=C(NCc1ncc(C(F)(F)F)cc1Cl)c1ccc2c(c1)C1(CCS(=O)(=O)CC1)[C@H](C1CC1)N2S(=O)(=O)c1ccc(F)cc1	cell-free assay	competition with immobilised ligand	1 µM	100%
C[C@H]1CCN(c2nccc(-c3cnn4ncccc34)n2)C1	binding		1 µM	91%
